Measured values taken from ChEMBL document CHEMBL4028848, “Discovery of N-{4-[5-(4-Fluorophenyl)-3-methyl-2-methylsulfanyl-3H-imidazol-4-yl]-pyridin-2-yl}-acetamide (CBS-3595), a Dual p38α MAPK/PDE-4 Inhibitor with Activity against TNFα-Related Diseases” (J Med Chem, 2017).
Values belong to the compound of their own block, whether it stands above or below them. The source made the active and inactive calls. No cut-off for these calls is given here.

Key:
Canis familiaris = experiment: Tmax in Beagle dog assessed as 4-(4-(4-fluorophenyl)-1-methyl-2-(methylsulfinyl)-1H-imidazol-5-yl)pyridin-2-amine level at 40 mg/kg, po by LC-MS/MS analysis; assay type: ADME, organism-based, Canis lupus familiaris; details: in vivo
[1] = target: Mitogen-activated protein kinase 14 (Homo sapiens, UniProt Q16539); experiment: Inhibition of p38alpha MAPK (unknown origin) by beta-galactosidase enzyme complementation assay
[2] = target: Receptor-interacting serine/threonine-protein kinase 2 (Homo sapiens) (UniProt O43353); experiment: Inhibition of RIPK2 (unknown origin) at 10 uM relative to control
Homo sapiens [3] = species on record: Homo sapiens; experiment: Inhibition of cyclinH/MAT1 (unknown origin) at 10 uM relative to control
Homo sapiens [4] = species on record: Homo sapiens; experiment: Inhibition of PDE4 in LPS-stimulated human whole blood assessed as decrease in leukotriene B4 level in plasma
Liver [5] = experiment: Drug metabolism in rat liver microsomes assessed as N-(4-(4-(4-fluorophenyl)-1-methyl-2-(methylsulfinyl)-1H-imidazol-5-yl)pyridin-2-yl)acetamide formation at 10 to 100 uM; assay type: ADME, microsome
In short: (§1)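 Test compound incubated at 10, 30 and 100 μM with liver microsomes from rat, Cynomolgus monkey or human, and metabolites monitored.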

Liver [6] = experiment: Drug metabolism in human liver microsomes assessed as 4-(4-(4-fluorophenyl)-1-methyl-2-(methylsulfonyl)-1H-imidazol-5-yl)pyridin-2-amine formation at 10 to 100 uM; assay type: ADME, microsome; in short: as §1
[7] = Drug metabolism in cynomolgus monkey liver microsomes assessed as N-(4-(4-(4-fluorophenyl)-1-methyl-2-(methylsulfinyl)-1H-imidazol-5-yl)pyridin-2-yl)acetamide formation at 10 to 100 uM; assay type: ADME, Macaca fascicularis, microsome; in short: as §1
Rattus norvegicus [8] = experiment: In vivo inhibition of P38 MAPKalpha in Lewis rat assessed as decrease in LPS-stimulated TNFalpha level in serum at 10 mg/kg, po pretreated for 1 hrs followed by LPS addition measured after 1.5 hrs post dose; assay type: functional, organism-based
In short: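 Lewis rats, n = 8/group: females dosed orally at 10 mg/kg at −1, −3 or −5 h relative to LPS challenge, plus one male group dosed at −1 h. Male and female vehicle controls were given at −1 h. Serum TNFα was measured after LPS and compared with vehicle.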

Rattus norvegicus [9] = experiment: Antiarthritic activity in Lewis rat assessed as change in paw volume at 50 mg/kg, po qd administered for 10 days; assay type: functional, organism-based
In short: (§2)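 Collagen-induced arthritis in male Lewis rats (5–6 per group). Groups received vehicle, dexamethasone 1 mg/kg, test item 50 mg/kg once daily, or 25 mg/kg twice daily for 10 days. Body weight, arthritic score and paw volume were monitored, and serum COMP was measured at the end.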

Rattus norvegicus [10] = experiment: Antiarthritic activity in Lewis rat assessed as change in paw volume at 25 mg/kg, po bid administered for 10 days; assay type: functional, organism-based; in short: as §2
[11] = AUC (0 to t) in male Sprague-Dawley rat at 30 mg/kg, po by LC-MS/MS analysis; assay type: ADME, organism-based; details: in vivo
In short: (§3)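 Rats of each sex received a single oral dose of 30 mg/kg. Plasma concentration–time profiles of parent were determined separately for females and males.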

[12] = AUC (0 to infinity) in male Sprague-Dawley rat at 30 mg/kg, po by LC-MS/MS analysis; assay type: ADME, organism-based; design: dose 30 mg/kg, time infinity, route oral; details: in vivo; in short: as §3
[13] = Cmax in cynomolgus monkey at 20 mg/kg, po measured on day 1 and 27 post dose by LC-MS/MS analysis; assay type: ADME, organism-based, Macaca fascicularis; design: dose 20 mg/kg, route oral; details: in vivo
In short: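 Within a 4-week oral toxicity study, Cynomolgus monkeys received 6, 12 or 20 mg/kg daily. Blood was sampled from 0.5 to 24 h post dose on days 1 and 27. Tmax, Cmax, T1/2 and AUC0–24 came from individual profiles of parent and metabolite.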

Rattus norvegicus [14] = experiment: Toxicity in rat assessed as effect on central nervous system at 30 to 300 mg/kg, po administered as single dose; assay type: organism-based; details: in vivo
Rattus norvegicus [15] = experiment: Toxicity in rat assessed as excessive defecation at 30 to 300 mg/kg, po administered as single dose; assay type: organism-based; details: in vivo
Cynomolgus monkey [16] = experiment: Toxicity in cynomolgus monkey assessed as induction of trchycardia at 6 to 20 mg/kg, po measured after 0.5 to 6 hrs post dose; assay type: organism-based, Macaca fascicularis; details: in vivo
Cynomolgus monkey [17] = experiment: Toxicity in cynomolgus monkey assessed as decrease in QT at 6 to 20 mg/kg, po; assay type: organism-based, Macaca fascicularis; details: in vivo
Cynomolgus monkey [18] = experiment: Toxicity in cynomolgus monkey assessed as effect on mean blood preasure at 6 to 20 mg/kg, po; assay type: organism-based, Macaca fascicularis; details: in vivo
Rattus norvegicus [19] = experiment: Toxicity in Sprague-Dawley rat assessed as mortality at 2000 mg/kg, po administered via gavage after 14 days; assay type: organism-based; details: in vivo, 336 h
Rattus norvegicus [20] = experiment: Toxicity in Sprague-Dawley rat assessed as increase in abdomen size at 150 mg/kg, po administered via gavage for daily 28 days followed by 2 weeks off without dosing; assay type: organism-based; details: in vivo
Rattus norvegicus [21] = experiment: Toxicity in Sprague-Dawley rat assessed as increase in hunched posture at 150 mg/kg, po administered via gavage for daily 28 days followed by 2 weeks off without dosing; assay type: organism-based; details: in vivo
Cynomolgus monkey [22] = experiment: Toxicity in cynomolgus monkey assessed as death at 6 to 20 mg/kg followed by after 1 week high dose treatment of 25 mg/kg at 1 week post first dose for 28 days followed by 2 weeks off without dosing; assay type: organism-based, Macaca fascicularis; details: in vivo
In short: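 Cynomolgus monkeys, 32 in total, 3–5 per group. Dosed for 28 days with vehicle or 6, 12 or 20 mg/kg; the high dose was raised to 25 mg/kg/day after 1 week. Two males and two females from the control and high-dose groups were followed through a further 2-week treatment-free period. Deaths and clinical signs recorded.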

Escherichia coli = experiment: Genotoxicity in Escherichia coli in presence of S9 fraction by Ames test; assay type: toxicity
In short: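 Bacterial reverse mutation (Ames) test in S. typhimurium and E. coli strains, run with and without S9 mix.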

Homo sapiens [23] = experiment: Toxicity in human assessed as change in body weight at 50 mg, po administered as single dose; assay type: organism-based; details: in vivo
Homo sapiens [24] = experiment: Toxicity in human assessed as effect on blood pressure at 50 mg, po administered as single dose; assay type: organism-based; details: in vivo
Homo sapiens [25] = experiment: In vivo inhibition of p38 MAPKalpha in human whole blood assessed as decrease in LPS-stimulated TNFalpha level at 10 to 30 mg treated for 36 hrs followed by LPS stimulation; assay type: functional, organism-based
In short: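 Ex vivo read-out in healthy volunteers after a single oral dose (10, 20 or 30 mg; placebo-controlled, single-blind, randomized). Blood drawn pre-dose and at 1, 2, 4, 9, 24 and 36 h post-dose was stimulated with LPS. TNFα release is expressed relative to the LPS-stimulated pre-dose sample of the same subject.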

[26] = AUC (infinity) in human at 20 mg, po administered as single dose; assay type: ADME, organism-based; design: dose 20 mg, time infinity, route oral; details: in vivo
In short: (§4)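 Placebo-controlled, single-blind, randomized, consecutive-dosing study in healthy subjects given single oral doses, with 10 mg also given fasting and fed in a crossover. Plasma parent and active metabolite were measured predose and from 0.25 to 36 h post dose. PK parameters were derived from individual concentration–time profiles and reported as means.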

Homo sapiens [27] = experiment: AUC (infinity) in human assessed as 4-(4-(4-fluorophenyl)-1-methyl-2-(methylsulfinyl)-1H-imidazol-5-yl)pyridin-2-amine formation at 20 mg, po administered as single dose; assay type: ADME, organism-based; design: dose 20 mg, time infinity, route oral; details: in vivo; in short: as §4
[28] = Toxicity in Sprague-Dawley rat administered via oral gavage measured for 14 days; details: in vivo

Chain of Receptor-interacting serine/threonine-protein kinase 2 (Homo sapiens) (O43353 whole entry): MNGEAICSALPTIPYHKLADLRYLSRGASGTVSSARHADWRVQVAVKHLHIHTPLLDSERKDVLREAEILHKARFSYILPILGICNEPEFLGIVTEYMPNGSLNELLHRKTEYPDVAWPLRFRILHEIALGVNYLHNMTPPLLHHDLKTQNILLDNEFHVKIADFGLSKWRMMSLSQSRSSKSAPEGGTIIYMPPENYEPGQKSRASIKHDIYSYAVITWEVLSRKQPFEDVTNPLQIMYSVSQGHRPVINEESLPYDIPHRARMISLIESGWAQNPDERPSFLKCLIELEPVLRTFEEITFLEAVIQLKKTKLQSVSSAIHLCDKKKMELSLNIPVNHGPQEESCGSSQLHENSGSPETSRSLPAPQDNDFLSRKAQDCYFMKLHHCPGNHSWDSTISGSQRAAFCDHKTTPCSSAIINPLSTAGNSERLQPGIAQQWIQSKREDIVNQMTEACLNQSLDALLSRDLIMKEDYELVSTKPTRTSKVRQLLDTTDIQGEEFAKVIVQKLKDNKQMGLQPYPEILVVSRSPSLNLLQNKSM
Chain of Mitogen-activated protein kinase 14 (Q16539 whole entry): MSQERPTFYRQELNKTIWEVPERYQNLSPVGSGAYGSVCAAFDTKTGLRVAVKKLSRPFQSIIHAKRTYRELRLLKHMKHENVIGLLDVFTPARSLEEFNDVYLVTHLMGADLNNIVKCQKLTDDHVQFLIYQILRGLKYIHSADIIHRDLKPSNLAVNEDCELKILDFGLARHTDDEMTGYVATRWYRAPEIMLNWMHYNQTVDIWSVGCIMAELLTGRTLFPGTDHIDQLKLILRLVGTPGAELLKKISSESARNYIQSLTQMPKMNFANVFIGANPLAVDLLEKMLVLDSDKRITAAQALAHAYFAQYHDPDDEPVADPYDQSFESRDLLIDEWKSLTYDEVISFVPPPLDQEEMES

Tmax (Canis familiaris): 4 h
Compound: Cn1c([S+](C)[O-])nc(-c2ccc(F)cc2)c1-c1ccnc(N)c1 (stereo not given)

Compound: CC(=O)Nc1cc(-c2c(-c3ccc(F)cc3)nc([S+](C)[O-])n2C)ccn1 (stereo not given)
IC50 [1]: 500 nM
inhibition [2]: 33%
inhibition (Homo sapiens [3]): 54%
inhibition (Homo sapiens [4]): Dose-dependent effect
Drug metabolism (Liver [5]): Metabolite_Detected
Drug metabolism (Liver [6]): Metabolite_Detected
Drug metabolism [7]: Metabolite_Detected
inhibition (Rattus norvegicus [8]): Active
Activity (Rattus norvegicus [9]): inactive
Activity (Rattus norvegicus [10]): inactive
AUC(0-t) [11]: 29.8 µM·h
AUC(0-inf) [12]: 29.8 µM·h
Cmax [13]: 8.4 µM
Activity (Rattus norvegicus [14]): Non-Toxic
Activity (Rattus norvegicus [15]): Toxic
Activity (Cynomolgus monkey [16]): Toxic
Activity (Cynomolgus monkey [17]): Toxic
Activity (Cynomolgus monkey [18]): Non-Toxic
Activity (Rattus norvegicus [19]): Non-Toxic
Activity (Rattus norvegicus [20]): Toxic
Activity (Rattus norvegicus [21]): Toxic
Activity (Cynomolgus monkey [22]): Non-Toxic
Activity (Escherichia coli): Non-Toxic
Activity (Homo sapiens [23]): Non-Toxic
Activity (Homo sapiens [24]): Non-Toxic
inhibition (Homo sapiens [25]): Active
AUC(0-inf) [26]: 2.24 µM·h
AUC (Homo sapiens [27]): 6.1022 µM·h
MTD at 336 h [28]: 150 mg/kg
